Results on 15 compounds are retold here after ChEMBL document CHEMBL1949504, “Synthesis and anti-leishmanial activity of 5-(5-nitrofuran-2-yl)-1,3,4-thiadiazol-2-amines containing N-[(1-benzyl-1H-1,2,3-triazol-4-yl)methyl] moieties” (Eur J Med Chem, 2012).

Active and inactive are the calls of the source. The calls are words filed in the database; no cut-off is given here.

Holding throughout (format): functional, organism-based
Experiment [1] has as its system Leishmania major. The experiment can be described thus: Antiamastigote activity against Leishmania major MHOM/1L/80/ER amastigotes infected in mouse primary peritoneal macrophages assessed as decrease in number of intracellular amastigotes per macrophage after 24 hrs using Giemsa staining. In short, it runs like this: (§1)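 Mouse peritoneal macrophages on glass coverslips at 1 × 10^6/well were infected for 2 h with stationary-phase promastigotes in RPMI (2 × 10^6/well, 3 parasites per macrophage). Extracellular parasites were washed off, then compound-containing medium was added for 24 h. Cells were methanol-fixed and Giemsa-stained, with 100 cells counted per well. Two experiment sets were run.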

The subject of experiment [2] is Leishmania major. Nature of the experiment: Antileishmanial activity against promastigotes of Leishmania major […] by MTT assay. The method, boiled down:
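Promastigotes of L. major vaccine strain MRHO/IR/75/ER were used. Two or more independent experiments were run in triplicate. IC50 was obtained by linear regression and reported as the mean. Meglumine antimonate served as the standard drug.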
Background: Tetrazolium assays rely on reduction of a dye to a coloured formazan, in cell work by metabolically active cells.

The test system of experiment [3] is Leishmania major. Nature of the experiment: Antiamastigote activity against Leishmania major MHOM/1L/80/ER amastigotes infected in mouse primary peritoneal macrophages assessed as percentage of macrophage infectivity after 24 hrs using Giemsa staining. In short, it runs like this: as §1
Experiment [4] deals with Leishmania major. Nature of the experiment: Antiamastigote activity against Leishmania major MHOM/1L/80/ER amastigotes infected in mouse primary peritoneal macrophages assessed as infectivity index after 24 hrs using Giemsa staining. The method, boiled down: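 Macrophage infection and treatment were as for the amastigote counts: 1 × 10^6 peritoneal macrophages/well, infected 2 h at 3 promastigotes per cell, washed, then drug exposure for 24 h. Giemsa staining after methanol fixation, 100 cells examined per well. Infectivity index = % macrophages with at least one intracellular parasite × mean parasites per infected macrophage. Two experiment sets.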

The term IC50 denotes the concentration that gives 50% inhibition. For the compound `O=[N+]([O-])c1ccc(-c2nnc(NCc3cn(Cc4ccccc4F)nn3)s2)o1`, the result in the experiment with Leishmania major [1], in the experiment on Leishmania major [3] and in the experiment with Leishmania major [4] was Active. The same compound displayed a 50% inhibitory concentration (IC50) in the experiment on Leishmania major [2] (Leishmania major) of 19 µM.

`Cc1ccc(Cn2cc(CNc3nnc(-c4ccc([N+](=O)[O-])o4)s3)nn2)cc1`: the result in the experiment on Leishmania major [1], in the experiment on Leishmania major [3] and in the experiment on Leishmania major [4] was Active. For the same compound, in the experiment with Leishmania major [2] (Leishmania major), the IC50 was found to be 12.2 µM.

MEGLUMINE ANTIMONATE: in the experiment with Leishmania major [2], the 50% inhibitory concentration (IC50) is 68300 µM.

For the compound `O=[N+]([O-])c1ccc(-c2nnc(NCc3cn(Cc4cccc(Cl)c4)nn3)s2)o1`, it took 108 µM to reach half-maximal inhibition with Leishmania major [2] (Leishmania major) (IC50).

`O=[N+]([O-])c1ccc(-c2nnc(NCc3cn(Cc4cccc(Cl)c4Cl)nn3)s2)o1` had a half-inhibitory concentration (IC50) in the experiment with Leishmania major [2] (Leishmania major) of 104 µM.

Consider `O=[N+]([O-])c1ccc(Cn2cc(CNc3nnc(-c4ccc([N+](=O)[O-])o4)s3)nn2)cc1`, for which the concentration for half-maximal inhibition (IC50) in the experiment with Leishmania major [2] (Leishmania major) turned out to be 32.7 µM.

Regarding `O=[N+]([O-])c1ccc(-c2nnc(NCc3cn(Cc4ccc(Cl)cc4)nn3)s2)o1`, in the experiment with Leishmania major [2] (Leishmania major), the IC50 amounted to 88.8 µM.

`Cc1cccc(Cn2cc(CNc3nnc(-c4ccc([N+](=O)[O-])o4)s3)nn2)c1`: the outcome in the experiment with Leishmania major [1], in the experiment on Leishmania major [3] and in the experiment with Leishmania major [4] was Active. In addition, in the experiment on Leishmania major [2] (Leishmania major), half-maximal inhibition (IC50) was put at 21.9 µM.

On to `O=[N+]([O-])c1ccc(-c2nnc(NCc3cn(Cc4ccc(F)cc4)nn3)s2)o1`, for which the result with Leishmania major [1], with Leishmania major [3] and in the experiment on Leishmania major [4] was Active. In addition, inhibition in the experiment on Leishmania major [2] (Leishmania major) was half-maximal at 21.4 µM (IC50).

Regarding `O=[N+]([O-])c1ccc(-c2nnc(NCc3cn(Cc4c(F)cccc4Cl)nn3)s2)o1`, the result with Leishmania major [1], with Leishmania major [3] and in the experiment on Leishmania major [4] was Active. Further, half-maximal inhibition in the experiment on Leishmania major [2] (Leishmania major) (IC50) was put at 17.4 µM.

With `Cc1ccccc1Cn1cc(CNc2nnc(-c3ccc([N+](=O)[O-])o3)s2)nn1`, half-maximal inhibition in the experiment with Leishmania major [2] (Leishmania major) (IC50) required 25.2 µM.

In the case of `O=[N+]([O-])c1ccc(-c2nnc(NCc3cn(Cc4ccc(Cl)c(Cl)c4)nn3)s2)o1`, the IC50 in the experiment with Leishmania major [2] (Leishmania major) is 132 µM. Compared with the last compound, the IC50 is about 5.2-fold higher.

On to `O=[N+]([O-])c1ccc(-c2nnc(NCc3cn(Cc4ccc(Cl)cc4Cl)nn3)s2)o1`, for which the result in the experiment on Leishmania major [1], in the experiment on Leishmania major [3] and with Leishmania major [4] was Active. Also, the 50% inhibitory concentration (IC50) with Leishmania major [2] (Leishmania major) is 19.9 µM.

As to `O=[N+]([O-])c1ccc(-c2nnc(NCc3cn(Cc4ccccc4)nn3)s2)o1`, the outcome with Leishmania major [1], with Leishmania major [3] and in the experiment on Leishmania major [4] was Active. Besides, it took 19.6 µM to reach half-maximal inhibition in the experiment on Leishmania major [2] (Leishmania major) (IC50).

With `O=[N+]([O-])c1ccc(-c2nnc(NCc3cn(Cc4ccccc4Cl)nn3)s2)o1`, the outcome in the experiment with Leishmania major [1], with Leishmania major [3] and in the experiment with Leishmania major [4] was Active. The concentration for half-maximal inhibition (IC50) in the experiment on Leishmania major [2] (Leishmania major) is 18.9 µM.
